SMILES strings stand for the structures.

The subject of test [1] is L6. The test can be described thus: In vitro cytotoxic activity was determined against L6 cells. The test is classed as functional, cell-based, Rattus norvegicus.
The test system of the next test is Leishmania donovani. The test can be described thus: In vitro antiparasitic activity was determined against Leishmania donovani. The test is classed as functional, organism-based. The method in brief:
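Mouse peritoneal macrophages in RPMI 1640 with 10% heat-inactivated FBS, infected after 24 h with L. donovani amastigotes (3:1 amastigotes to macrophages); free amastigotes removed at 4 h. Next day, drug dilutions added; 96 h at 37 °C, 5% CO2. Slides methanol-fixed and Giemsa-stained; infected vs noninfected macrophages counted microscopically as % of control; IC50 by linear regression.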

Another test concerns Plasmodium falciparum. Nature of the test: In vitro antiparasitic activity against Plasmodium falciparum. The test is classed as functional, organism-based.
For the next test, the system named is Trypanosoma cruzi. Nature of the test: In vitro antiparasitic activity was determined against Trypanosoma cruzi. The format is functional, organism-based. In a few lines:
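L-6 rat myoblasts (2000 cells/well, RPMI 1640, 10% FBS, 2 mM L-glutamine) infected after 24 h with 5000 T. cruzi Tulahuen C2C4 LacZ trypomastigotes plus serial drug dilutions; 4 days at 37 °C, 5% CO2. MIC read microscopically; for IC50, CPRG/Nonidet added, colour read at 540 nm after 2–4 h, IC50 from sigmoidal curve.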

A further test concerns Trypanosoma brucei. Nature of the test: In vitro antiparasitic activity was determined against Trypanosoma brucei. The format is functional, organism-based.
Test [2] has as its system L6. Nature of the test: In vitro cytotoxic activity against L6 cells. The test is classed as functional, cell-based. The note with it: Rattus norvegicus.
The target of test [3] is 6-phosphogluconate dehydrogenase (Ovis aries) (UniProt P00349). Nature of the test: Inhibition constant against 6-phosphogluconate dehydrogenase of sheep liver; NI denotes no inhibition.
Sequence of 6-phosphogluconate dehydrogenase (Ovis aries) (P00349 whole entry, looked up): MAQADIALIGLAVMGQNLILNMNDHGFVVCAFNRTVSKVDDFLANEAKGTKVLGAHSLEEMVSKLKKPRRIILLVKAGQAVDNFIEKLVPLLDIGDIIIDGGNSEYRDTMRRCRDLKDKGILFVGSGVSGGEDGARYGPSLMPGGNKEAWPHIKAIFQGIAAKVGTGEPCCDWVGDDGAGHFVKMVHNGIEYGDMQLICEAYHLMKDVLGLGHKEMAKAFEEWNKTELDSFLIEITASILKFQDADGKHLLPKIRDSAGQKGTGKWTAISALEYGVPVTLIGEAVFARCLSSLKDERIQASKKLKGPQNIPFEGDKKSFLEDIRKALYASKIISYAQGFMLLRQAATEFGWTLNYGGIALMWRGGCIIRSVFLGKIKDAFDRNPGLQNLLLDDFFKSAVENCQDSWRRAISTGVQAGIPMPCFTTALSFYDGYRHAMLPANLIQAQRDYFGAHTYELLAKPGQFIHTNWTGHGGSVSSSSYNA
Test [4] concerns the target 6-phosphogluconate dehydrogenase (Trypanosoma brucei) (UniProt P31072). Nature of the test: Inhibition constant against 6-phosphogluconate dehydrogenase of Trypanosoma brucei expressed in Escherichia coli; NI denotes no inhibition.

Sequence of 6-phosphogluconate dehydrogenase (Trypanosoma brucei) (P31072 whole entry, looked up): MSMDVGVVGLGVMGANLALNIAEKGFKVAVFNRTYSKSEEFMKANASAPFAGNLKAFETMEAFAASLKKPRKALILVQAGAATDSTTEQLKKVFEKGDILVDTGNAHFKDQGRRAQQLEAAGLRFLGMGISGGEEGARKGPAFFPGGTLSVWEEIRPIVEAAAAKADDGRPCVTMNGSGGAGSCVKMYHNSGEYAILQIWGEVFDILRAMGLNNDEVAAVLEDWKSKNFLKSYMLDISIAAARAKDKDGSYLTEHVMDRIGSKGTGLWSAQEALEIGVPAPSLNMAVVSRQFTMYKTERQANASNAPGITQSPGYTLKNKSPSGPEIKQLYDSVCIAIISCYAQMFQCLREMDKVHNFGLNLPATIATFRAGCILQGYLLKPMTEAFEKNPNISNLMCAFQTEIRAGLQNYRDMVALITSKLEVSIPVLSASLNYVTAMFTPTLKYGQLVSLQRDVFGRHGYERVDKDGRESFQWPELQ

Broadly, the IC50 is the concentration that gives 50% inhibition. High values mean weaker potency in that assay, low ones greater potency in that assay. For `CC(=O)O[C@H](COP(=O)(O)O)C[S+]([O-])CC(=O)O` (stereo partly drawn), the IC50 result was “Not Active” in the test with L6 [1]; above 99 µM in the test with Leishmania donovani; above 164 µM in the test on Plasmodium falciparum; above 296 µM with Trypanosoma cruzi; 113 µM in the test on Trypanosoma brucei.
Take `O=C(NO)[C@H](O)[C@H](O)COP(=O)(O)O`: the concentration for half-maximal inhibition (IC50) was 269 µM with L6 [2]; above 130 µM with Leishmania donovani; above 216 µM in the test with Plasmodium falciparum; above 389 µM in the test on Trypanosoma cruzi; above 389 µM in the test with Trypanosoma brucei.
Regarding `CC1(C)O[C@H](COP(=O)(O)O)[C@H](C(=O)NO)O1`, the IC50 was above 332 µM with L6 [2]; above 111 µM with Leishmania donovani; above 184 µM in the test on Plasmodium falciparum; above 332 µM in the test with Trypanosoma cruzi; above 332 µM with Trypanosoma brucei.
`O=C(NOCc1ccccc1)[C@H](O)[C@H](O)COP(=O)(OCc1ccccc1)OCc1ccccc1`: the IC50 is 33 µM in the test with Leishmania donovani, above 100 µM in the test with Plasmodium falciparum, above 179 µM in the test on Trypanosoma cruzi and 130 µM in the test with Trypanosoma brucei.
`CC1(C)O[C@H](CO)[C@H](C(=O)NOCc2ccccc2)O1`: the IC50 in the test on L6 [2] was 37 µM; with Leishmania donovani, 30 µM; in the test on Plasmodium falciparum, 53 µM; with Trypanosoma cruzi it was above 32 µM; with Trypanosoma brucei it was 3.5 µM.
Consider `O=C(C[S+]([O-])C[C@H](O)COP(=O)(OCc1ccccc1)OCc1ccccc1)OCc1ccccc1` (stereo partly drawn), for which the Ki result in test [3] and in test [4] was “Not Active” in each case. Also, the IC50 in the test on Leishmania donovani was above 56 µM; in the test with Plasmodium falciparum, above 94 µM; with Trypanosoma cruzi, above 169 µM; in the test on Trypanosoma brucei, 82 µM.
As for `CC(=O)O[C@H](COP(=O)(OCc1ccccc1)OCc1ccccc1)C[S+]([O-])CC(=O)OCc1ccccc1` (stereo partly drawn), the IC50 with L6 [2] is 60 µM; in the test with Leishmania donovani it was 27 µM; with Plasmodium falciparum, 18 µM; in the test on Trypanosoma cruzi, above 157 µM; in the test with Trypanosoma brucei, 36 µM. The Ki entry in test [3] and in test [4] was “Not Active” each time.
On to `CC(=O)O[C@H](COP(=O)(O)O)[C@@H](OC(C)=O)C(=O)NO`, for which the IC50 in the test with L6 [2] is above 285 µM; in the test on Plasmodium falciparum, above 159 µM; in the test on Trypanosoma cruzi it was above 285 µM; in the test on Trypanosoma brucei, 229 µM.
`O=C(O)C[S+]([O-])C[C@H](O)COP(=O)(O)O` (stereo partly drawn): the IC50 is 343 µM with L6 [2], above 191 µM in the test on Plasmodium falciparum, above 343 µM in the test on Trypanosoma cruzi and 244 µM in the test on Trypanosoma brucei.
On to `O=C(CSC[C@H](O)COP(=O)(OCc1ccccc1)OCc1ccccc1)OCc1ccccc1`, for which the IC50 in the test with Leishmania donovani was 23 µM; in the test on Plasmodium falciparum, 65 µM; in the test with Trypanosoma cruzi it was 124 µM; with Trypanosoma brucei, 47 µM.
With `CC(=O)O[C@H](COP(=O)(OCc1ccccc1)OCc1ccccc1)[C@@H](OC(C)=O)C(=O)NOCc1ccccc1`, the Ki entry in test [3] and in test [4] was “Not Active” throughout. Further, the IC50 in the test with Leishmania donovani is above 17 µM; in the test with Plasmodium falciparum, above 85 µM; in the test with Trypanosoma cruzi, above 154 µM; with Trypanosoma brucei, 60 µM.
As to `CC1(C)O[C@@H]2COC(=O)[C@@H]2O1`, the concentration for half-maximal inhibition (IC50) entry in the test with L6 [1] was “Not Active”; in the test on Leishmania donovani, above 190 µM; in the test with Plasmodium falciparum it was above 316 µM; in the test with Trypanosoma cruzi, above 569 µM; in the test on Trypanosoma brucei it was 262 µM.
For `NC(=O)[C@H](O)[C@H](O)COP(=O)(O)O`, the IC50 is above 418 µM with L6 [2]; above 139 µM in the test on Leishmania donovani; above 232 µM in the test on Plasmodium falciparum; above 418 µM with Trypanosoma cruzi; 277 µM in the test on Trypanosoma brucei.
As to `CC1(C)OC[C@H](CSCC(=O)OCc2ccccc2)O1`, the IC50 in the test with Leishmania donovani was above 101 µM; in the test on Plasmodium falciparum, above 169 µM; with Trypanosoma cruzi it was 215 µM; with Trypanosoma brucei, above 304 µM.
Regarding `CC(=O)O[C@H](COP(=O)(OCc1ccccc1)OCc1ccccc1)[C@@H](OC(C)=O)C(=O)N(OCc1ccccc1)C(C)=O`, the half-maximal inhibitory concentration (IC50) in the test on Leishmania donovani is above 48 µM; with Plasmodium falciparum, above 80 µM; in the test on Trypanosoma cruzi it was above 143 µM; with Trypanosoma brucei it was 49 µM.
For `CC1(C)O[C@H](COP(=O)(O)O)[C@H](C(N)=O)O1`, the IC50 in the test with L6 [2] is above 220 µM; in the test with Plasmodium falciparum it was above 196 µM; with Trypanosoma cruzi it was 131 µM; in the test with Trypanosoma brucei, 212 µM.
`O=C(CSC[C@H](O)CO)OCc1ccccc1`: the IC50 in the test with Leishmania donovani is above 117 µM; in the test with Plasmodium falciparum it was above 195 µM; with Trypanosoma cruzi, 212 µM; in the test with Trypanosoma brucei, 75 µM.
With `CC(=O)O[C@H](COP(=O)(OCc1ccccc1)OCc1ccccc1)CSCC(=O)OCc1ccccc1`, the IC50 in the test on Leishmania donovani is 28 µM; in the test on Plasmodium falciparum it was 62 µM; in the test with Trypanosoma cruzi, above 161 µM; in the test on Trypanosoma brucei it was 137 µM.
The matching figures for `CC1(C)O[C@H](COP(=O)(OCc2ccccc2)OCc2ccccc2)[C@H](C(=O)NOCc2ccccc2)O1`: above 55 µM, above 92 µM, above 166 µM and 126 µM.
Turning to `O=C1OC[C@@H](OC2CCCO2)[C@H]1OC1CCCO1` (stereo partly drawn), the IC50 in the test with Leishmania donovani is above 105 µM; in the test with Plasmodium falciparum it was 78 µM; in the test on Trypanosoma cruzi, above 315 µM; in the test with Trypanosoma brucei, 113 µM.
Take `O=C(NO)[C@H](O)[C@H](O)CO`: the IC50 in the test with Leishmania donovani is above 199 µM; in the test on Plasmodium falciparum, 18 µM; in the test on Trypanosoma cruzi, 290 µM; with Trypanosoma brucei it was 116 µM.
For `O=C(NO)[C@H](OC1CCCO1)[C@@H](CCO)OC1CCCO1` (stereo partly drawn), the 50% inhibitory concentration (IC50) with Leishmania donovani was above 94 µM; in the test with Plasmodium falciparum, around 157 µM; in the test with Trypanosoma cruzi, above 282 µM; with Trypanosoma brucei it was 61 µM.
`O=C1OC[C@@H](O)[C@H]1O`: in the test with L6 [1], the IC50 result is reported as “Not Active”.
As to `O=C(C[S+]([O-])C[C@@H](COP(=O)(OCc1ccccc1)OCc1ccccc1)OC1CCCO1)OCc1ccccc1` (stereo partly drawn), the concentration for half-maximal inhibition (IC50) turned out to be 91 µM in the test on L6 [2], 7 µM in the test on Plasmodium falciparum, 82 µM in the test on Trypanosoma cruzi and 73 µM in the test with Trypanosoma brucei. The Ki result in test [3] and in test [4] was “Not Active” in each case.

Values taken from ChEMBL document CHEMBL1148341, “Selective inhibition of Trypanosoma brucei 6-phosphogluconate dehydrogenase by high-energy intermediate and transition-state analogues” (J Med Chem, 2004).
